Assay results pooled from the literature.
Lines come from different studies, so protocols differ.
Effect on: cell growth or viability

Structure (SMILES) | cell line | method | concentration | time | setting | measurement | result
O=C1CC[C@@H](COc2ccc(C(=O)C(Cl)Cl)cc2[N+](=O)[O-])N1 | NCI-H1975 | MTT | 2.5 µM |  |  | inhibition | 96.7%
CC1(CN)CCN(c2cnc3c(Sc4ccncc4Cl)n[nH]c3n2)CC1 | NCI-H1975 |  |  | 96 h |  | IC50 | 6680 nM
CC(C)Oc1ccc(S(=O)(=O)c2ccc(Oc3cc(OCC(N)=O)c(C(=O)C(Cl)Cl)cc3[N+](=O)[O-])cc2)cc1 | NCI-H1975 | MTT |  | 72 h |  | IC50 | 300 nM
COc1cc2c3c(n(CCCNCCO)c(=O)c2cc1OC)-c1nc2c(cc1C3=O)OCO2 | SF-539 | SRB |  | 48 h |  | GI50 | 1000 nM
O=C(NO)c1ccc(CNc2nc3cccc(-c4ccc5c(c4)OCO5)n3n2)cc1 | SF-539 | SRB |  |  |  | GI50 | 600 nM
C=CC(=O)N1CCC([C@@H]2CCNc3c(C(N)=O)c(-c4ccc(Oc5ccccc5)cc4)nn32)CC1 | TMD8 |  |  | 6 days |  | IC50 | 0.7 nM
Cc1sc2c(c1C)C(c1ccc(Cl)cc1)=N[C@@H](CC(=O)NCCCCCCCCNC(=O)COc1cccc3c1C(=O)N(C1CCC(=O)NC1=O)C3=O)c1nnc(C)n1-2 (some centres unmarked) | SET-2 | ATP luminescence |  |  |  | IC50 | 35 nM
O=C(c1ccccc1)c1ccc(Oc2ccc(C(=O)C(Cl)Cl)cc2[N+](=O)[O-])cc1 | NCI-H1975 | MTT | 2.5 µM |  |  | inhibition | 97.8%
Cc1ncc(CN2CCc3ccccc3C2)c2cc(C(=O)c3ccc4c(c3)OCCO4)oc12 | NCI-H1975 | MTT |  | 72 h |  | IC50 | 29500 nM
C=C(F)C(=O)N1CCN(c2nc(OC[C@@H]3CCCN3C)nc3c2CCN(c2cccc4cccc(Cl)c24)C3)C[C@@H]1CC#N | SW1463 | ATP luminescence |  |  | 3D culture | IC50 | 4.22 nM
C=CC(=O)Nc1cc(Nc2nccc(-c3cn(C)c4ccccc34)n2)c(OC)cc1N(C)CCN(C)C | NCI-H1975 | MTT | 0.5 µM | 72 h |  | inhibition | 69.6%
C=CC(=O)Nc1cc(Nc2nccc(-c3cn(C)c4ccccc34)n2)c(OC)cc1N(C)CCN(C)C | NCI-H1975 | MTT |  | 72 h |  | IC50 | 29500 nM
CC(C)c1ccccc1[C@@H]1CCCN1C1CC2(CCN(c3ccc(C(=O)NS(=O)(=O)c4ccc(NC[C@H]5CC[C@](C)(O)CC5)c([N+](=O)[O-])c4)c(Oc4cnc5[nH]ccc5c4)c3)CC2)C1 | Rec1 | ATP luminescence |  | 48 h |  | IC50 | 183 nM
NC(=O)COc1ccc(C(=O)C(Cl)Cl)cc1[N+](=O)[O-] | NCI-H1975 | MTT | 2.5 µM |  |  | inhibition | 26.3%
C=CC(=O)NC1CCN(c2ncc3ncnc(Nc4ccc(Oc5ccc6c(c5)ncn6C)c(C)c4)c3n2)CC1 | SUM-159-PT |  |  |  |  | EC50 | 334 nM
CN(C)C/C=C/C(=O)Nc1cc2c(Nc3ccc(F)c(Cl)c3)ncnc2cc1O[C@H]1CCOC1 | NCI-H1975 | MTT |  | 72 h |  | IC50 | 30500 nM
O=C1c2ccccc2C(=O)c2c(Oc3ccc(C(=O)C(Cl)Cl)cc3[N+](=O)[O-])cccc21 | NCI-H1975 | MTT | 2.5 µM |  |  | inhibition | 97.1%
